In ChEMBL document CHEMBL5385869, “Novel 4-aminoquinolines: Synthesis, inhibition of the Mycobacterium tuberculosis enoyl-acyl carrier protein reductase, antitubercular activity, SAR, and preclinical evaluation” (Eur J Med Chem, 2023):
Converted amounts (≈) assume the structure as drawn. The source made the active and inactive calls. No cut-off for these calls is given here.

Columns and labels:
[1] = Cytotoxicity against African green monkey Vero cells assessed as reduction in cell viability incubated for 72 hrs by neutral red uptake assay; type: toxicity, cell-based; details: chlorocebus sabaeus
How it was run: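 Cells grown in DMEM with 10% FBS. HepG2 seeded at 4 × 10³ and Vero at 2 × 10³ cells/well, 24 h before dosing. Compounds at 1, 5 and 20 μM in 1% DMSO for 72 h at 37 °C, 5% CO2. MTT readout: 5 mg/mL reagent for 4 h, absorbance at 595 nm. Neutral red readout: 25 μg/mL dye for 3 h, then acid-ethanol desorb. Viability is expressed relative to 1% DMSO controls.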

[2] = target: T1, Enoyl-[acyl-carrier-protein] reductase [NADH] (Mycobacterium tuberculosis) (UniProt P9WGR1); experiment: Binding affinity to Mycobacterium tuberculosis InhA assessed as change in enthalpy at 250 uM in presence of NADH by fluorescence spectroscopy
T1 sequence (whole entry): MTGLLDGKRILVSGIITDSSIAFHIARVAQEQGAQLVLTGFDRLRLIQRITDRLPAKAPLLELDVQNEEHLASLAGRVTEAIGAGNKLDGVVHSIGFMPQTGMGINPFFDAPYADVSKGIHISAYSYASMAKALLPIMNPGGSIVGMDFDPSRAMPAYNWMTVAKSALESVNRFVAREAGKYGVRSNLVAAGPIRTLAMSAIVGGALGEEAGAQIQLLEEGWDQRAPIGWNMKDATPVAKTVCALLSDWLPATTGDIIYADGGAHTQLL

[3] = target: T2, Enoyl-[acyl-carrier-protein] reductase [NADH] (Mycobacterium tuberculosis, UniProt P9WGR1); experiment: Noncompetitive inhibition of Mycobacterium tuberculosis InhA using DD-CoA as substrate assessed as inhibition constant for enzyme-substrate-inhibitor ternary complex in presence of varying concentrations of NADH by double reciprocal plot analysis
T2 sequence (P9WGR1 whole entry): T1 sequence (whole entry)

[4] = target: T2, Enoyl-[acyl-carrier-protein] reductase [NADH]; experiment: Binding affinity to Mycobacterium tuberculosis InhA assessed as dissociation constant at 250 uM at 25 degreeC in presence of NADH by fluorescence spectroscopy
How it was run: (§1)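 Titration of pre-formed MtInhA:NADH complex (2 mL of 3 μM enzyme with 20 μM NADH), adding microliter aliquots of 250 μM ligand stock with dilution kept ≤1%. Intrinsic fluorescence read at 295 nm excitation, 310–500 nm emission. Temperatures 15, 20, 25 and 30 °C. KD is fitted to a hyperbolic isotherm. ΔH°, ΔS° and ΔG° come from van't Hoff analysis of KD across temperatures.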

[5] = test system: Mycobacterium tuberculosis; experiment: Antibacterial activity against pan-sensitive Mycobacterium tuberculosis H37Rv ATCC 27294 measured after 7 days by resazurin dye based assay; type: functional; details: H37Rv ATCC 27294, 168 h, time 7 day
How it was run: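 Resazurin reduction microplate assay (REMA) in Middlebrook 7H9 broth with 10% ADC and 5% DMSO. Compounds come from 2 mg/mL DMSO stocks and are 2-fold serially diluted, top concentration 0.08–40 μg/mL depending on solubility. MIC is the lowest concentration preventing the blue-to-pink colour change. Three independent experiments; the reported value is the modal or the highest value.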

[6] = target: T2, Enoyl-[acyl-carrier-protein] reductase [NADH]; experiment: Competitive inhibition of Mycobacterium tuberculosis InhA using varying concentrations of DD-CoA as substrate assessed as inhibition constant for enzyme-inhibitor binary complex in presence of NADH by Lineweaver-Burk plot analysis
How it was run: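 Steady-state kinetics with recombinant MtInhA in 100 mM Pipes pH 7.0 at 25 °C. NADH fixed at 60 μM, DD-CoA varied 15–135 μM, inhibitor at fixed-varied levels of 0.2–4 μM. Kis is fitted to the competitive inhibition equation.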

[7] = target: T1, Enoyl-[acyl-carrier-protein] reductase [NADH] (Mycobacterium tuberculosis); experiment: Binding affinity to Mycobacterium tuberculosis InhA assessed as gibbs free energy change at 250 uM in presence of NADH by fluorescence spectroscopy; how it was run: as §1
[8] = Solubility of compound in PBS at pH 7.4 at 1 mg incubated for 4 hrs under shaking conditions by liquid chromotography; type: physicochemical
How it was run: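 1 mg of compound was added to 1 mL of PBS pH 7.4 or 0.1 M HCl, in triplicate. Suspensions were vortexed 1 min, shaken 4 h at 25 °C, then centrifuged 13000 rpm for 15 min at 25 °C. Supernatant was quantified by reverse-phase UHPLC (UV 260–280 nm) against a single-point calibration of compound in DMSO.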

[9] = Selectivity index, ratio of CC50 for African green monkey Vero cells by neutral red uptake assay to MIC for pan-sensitive Mycobacterium tuberculosis H37Rv ATCC 27294; type: toxicity, cell-based; details: read-out: Selectivity Index
[10] = Chemical stability in 0.1 M NH4HCO3 solution at pH 9.1 assessed as parent compound remaining at 1 to 10 uM measured after 24 hrs by HPLC-EM/MS analysis; type: physicochemical; details: dose 1-10 µM, read-out: Stability
How it was run: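 Compounds at 1–10 μM incubated 24 h at 37 °C in three media: pH 1.2 (0.1 M HCl), pH 7.4 (PBS) and pH 9.1 (0.1 M NH4HCO3). Remaining parent compound quantified afterward.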

[11] = Metabolic stability in rat liver microsomes assessed as intrinsic clearance at 2 uM measured upto 30 mins by HPLC/MS/MS analysis; type: ADME, Microsome; details: read-out: CLH
How it was run: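 Compounds at 2 μM incubated at 37 °C with 1 mg/mL rat liver microsomes containing NADPH. Parent compound consumption followed over time.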

Klebsiella pneumoniae = experiment: Antibacterial activity against multidrug-resistant Klebsiella pneumoniae clinical isolates assessed as inhibition of bacterial growth at 20 uM by broth microdilution method; type: functional, organism-based
How it was run: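 Broth microdilution in triplicate against a small bacterial panel, with compounds tested at 20 μM for growth inhibition.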

[12] = test system: Mycobacterium tuberculosis; experiment: Bacteriostatic activity in Mycobacterium tuberculosis H37Rv ATCC 27294 infected in CF-1 mouse assessed as reduction in bacterial growth in lungs at 300 to 450 uM/kg, po administered daily for 14 days starting from 7 days post infection; type: functional, organism-based; details: dose 300-450 µM/Kg, time 14.0 day
How it was run: (§2)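 Mice treated by gavage from 7 days post-infection for 14 days, daily, at 300 or 450 μM/kg. Lungs and spleen homogenized in saline and plated for CFU. Comparisons are against vehicle and early-control groups.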

[13] = target: T2, Enoyl-[acyl-carrier-protein] reductase [NADH]; experiment: Binding affinity to Mycobacterium tuberculosis InhA assessed as dissociation constant at 250 uM at 20 degreeC in presence of NADH by fluorescence spectroscopy; how it was run: as §1
[14] = test system: Mycobacterium tuberculosis; experiment: Antibacterial activity against Mycobacterium tuberculosis H37Rv ATCC 27294 infected in CF-1 mouse assessed as reversal of bacterial growth in spleen at 300 to 450 uM/kg, po administered daily for 14 days starting from 7 days post infection; type: functional, organism-based; details: dose 300-450 µM/Kg, time 14.0 day; how it was run: as §2
[15] = Toxicity in mouse at 300 mg/kg administered as single dose and measured for 14 days; type: organism-based; details: in vivo, 336 h, time 14 day
How it was run: (§3)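 Acute oral toxicity study. At day 14 the animals were euthanized, and kidneys, liver and spleen were weighed and inspected macroscopically.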

[16] = Toxicity in mouse assessed as animal death at 300 mg/kg administered as single dose and measured for 14 days; type: organism-based; details: in vivo, 336 h, time 14 day; how it was run: as §3
[17] = Toxicity in CF-1 mouse assessed as reduction in body weight at 150 uM/kg, po administered daily for 14 days; type: organism-based; details: in vivo, 336 h, time 14 day
How it was run: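 Mice were infected with M. tuberculosis H37Rv. From 7 days after infection, test and reference drugs were given daily by oral gavage for 14 days, with a vehicle-only group. Body weight was followed over the course of the experiment.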

| SMILES | CC50 at 72 h [1] [µM] | deltaH [2] [kJ/mol] | Ki [3] [µM] | Kd [4] [µM] | MIC [5] [µM] | Ki [6] [µM] | deltaG [7] [kJ/mol] | solubility thermodynamic at 4 h [8] [µM] | selectivity ratio [9] | remaining at 24 h, up to 10 µM [10] [%] | CLint scaled at 2 µM [11] [L/h/kg] | Activity (Klebsiella pneumoniae) | Activity [12] | Kd [13] [µM] | Activity [14] | Activity [15] | Activity [16] | Activity [17] |
| --- | --- | --- | --- | --- | --- | --- | --- | --- | --- | --- | --- | --- | --- | --- | --- | --- | --- | --- |
| Cc1cc(Nc2ccc(N3CCCCC3)cc2)c2cc(Cl)ccc2n1 | 11.7 | -97.1 | 0.46 | 0.9 | 0.9 (≈ 0.317 µg/mL) | 1.33 | -34.7 | 18.6 (≈ 6.54 µg/mL) | 13 | 24.7 | 3.63 | inactive |  |  |  |  |  |  |
| Cc1cc(Nc2ccc(N3CCCCC3)cc2)c2cc(Br)ccc2n1 | 12.2 | -76.6 | 0.15 | 0.81 | 0.4 (≈ 0.159 µg/mL) | 0.14 | -34.7 | 3.9 (≈ 1.55 µg/mL) | 30.5 | 47 | 2.17 | inactive | Active | 0.47 | inactive | Non-Toxic | Non-Toxic | Non-Toxic |
